# Experimental data: ChEMBL document CHEMBL4257575, “Discovery of Novel Flavonoid Dimers To Reverse Multidrug Resistance Protein 1 (MRP1, ABCC1) Mediated Drug Resistance in Cancers Using a High Throughput Platform with "Click Chemistry"” (J Med Chem, 2018)
# Active and inactive are the calls of the source. No cut-off for these calls is given here.
# Experiments:
# L929 = assay: Cytotoxicity against mouse L929 cells assessed as reduction in cell survival after 5 days by MTS assay; format: cell-based; settings: L929, 120 h
# [1] = target: T1, Multidrug resistance-associated protein 1 (Homo sapiens, UniProt P33527); assay: Inhibition of MRP1 in human 2008/MRP1 cells assessed as potentiation of doxorubicin-induced cytotoxicity by measuring cell survival at 2 uM after 5 days by MTS assay relative to control; format: cell-based; settings: 120 h
# T1 sequence (P33527 whole entry): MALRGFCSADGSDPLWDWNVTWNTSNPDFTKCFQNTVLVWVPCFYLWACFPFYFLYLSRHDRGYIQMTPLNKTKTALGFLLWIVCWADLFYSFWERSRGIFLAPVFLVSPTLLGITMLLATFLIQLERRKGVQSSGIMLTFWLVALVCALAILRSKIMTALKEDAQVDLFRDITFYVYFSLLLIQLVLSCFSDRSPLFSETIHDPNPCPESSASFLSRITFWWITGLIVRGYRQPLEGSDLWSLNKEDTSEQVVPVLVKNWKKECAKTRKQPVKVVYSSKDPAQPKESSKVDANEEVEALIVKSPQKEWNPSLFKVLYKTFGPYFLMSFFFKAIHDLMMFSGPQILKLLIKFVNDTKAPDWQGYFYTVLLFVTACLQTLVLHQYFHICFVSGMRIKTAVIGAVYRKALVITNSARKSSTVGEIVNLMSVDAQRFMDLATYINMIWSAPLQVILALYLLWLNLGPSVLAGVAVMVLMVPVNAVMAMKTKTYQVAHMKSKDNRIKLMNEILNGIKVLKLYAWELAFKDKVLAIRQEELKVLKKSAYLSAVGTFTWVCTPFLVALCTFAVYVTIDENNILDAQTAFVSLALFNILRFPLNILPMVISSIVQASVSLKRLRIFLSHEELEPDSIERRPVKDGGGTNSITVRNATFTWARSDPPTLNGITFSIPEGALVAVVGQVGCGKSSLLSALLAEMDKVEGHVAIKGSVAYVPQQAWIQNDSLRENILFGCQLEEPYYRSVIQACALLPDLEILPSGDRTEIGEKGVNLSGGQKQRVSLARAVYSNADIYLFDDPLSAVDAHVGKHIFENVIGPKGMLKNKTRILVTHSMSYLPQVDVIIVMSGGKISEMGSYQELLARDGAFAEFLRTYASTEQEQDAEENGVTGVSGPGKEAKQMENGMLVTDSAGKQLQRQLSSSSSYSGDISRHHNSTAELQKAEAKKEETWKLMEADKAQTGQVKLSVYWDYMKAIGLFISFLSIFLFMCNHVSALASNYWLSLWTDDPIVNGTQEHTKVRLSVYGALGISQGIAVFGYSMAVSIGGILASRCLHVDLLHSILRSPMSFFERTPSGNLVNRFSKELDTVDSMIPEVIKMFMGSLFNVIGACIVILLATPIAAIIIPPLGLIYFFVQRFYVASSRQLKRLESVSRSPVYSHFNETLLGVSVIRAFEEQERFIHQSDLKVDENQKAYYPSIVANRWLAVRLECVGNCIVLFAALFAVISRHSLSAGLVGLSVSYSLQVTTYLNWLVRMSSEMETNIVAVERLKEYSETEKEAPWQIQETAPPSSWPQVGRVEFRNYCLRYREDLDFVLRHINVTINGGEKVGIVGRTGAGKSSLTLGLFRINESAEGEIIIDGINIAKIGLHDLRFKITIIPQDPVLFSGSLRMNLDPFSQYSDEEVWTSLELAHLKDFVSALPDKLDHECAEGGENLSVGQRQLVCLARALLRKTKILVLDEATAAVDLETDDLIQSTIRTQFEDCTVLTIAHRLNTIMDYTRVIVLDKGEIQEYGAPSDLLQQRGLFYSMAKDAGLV
# Method in brief: (§1)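 2008/MRP1 cells (retroviral human MRP1 transfectant; RPMI 1640, 10% FBS) at 4,000 per well, with 100 nM doxorubicin plus crude, unpurified click products in DMSO: 2 µM in the primary screen, 1 µM in the secondary. Incubated 5 days at 37 °C. MTS/PMS added for 2 h at 37 °C, absorbance read at 490 nm. % survival is relative to wells without DOX or product. Run in triplicate, at least three experiments.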
# [2] = target: T1, Multidrug resistance-associated protein 1; assay: Inhibition of MRP1 in human 2008/MRP1 cells assessed as potentiation of doxorubicin-induced cytotoxicity by measuring cell survival at 1 uM after 5 days by MTS assay relative to control; format: cell-based; settings: 120 h; method in brief: as §1
# [3] = Cytotoxicity against human 2008/MRP1 cells assessed as cell survival at 2 uM after 5 days by MTS assay relative to control; format: cell-based; settings: read-out: Survival
# Homo sapiens [4] = organism: Homo sapiens; assay: Inhibition of P-gp in human LCC6MDR cells assessed as potentiation of paclitaxel-induced cytotoxicity by measuring fold reduction in paclitaxel IC50 at 1 uM after 5 days by MTS assay relative to paclitaxel alone; format: cell-based
# MRP1 = assay: in vitro; settings: mouse, L929 cells (IC50) versus 2008/MRP1 cells (EC50)
# [5] = Plasma concentration in Balb/c mouse at 10 mg/kg, iv measured up to 360 mins by LC-MS/MS analysis; format: ADME, organism-based; settings: in vivo, 6 h, BLD = below limit of detection
# Method in brief: (§2)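 Female Balb/c mice given 10 mg/kg i.v. (25G needle) of the HCl salt, 1.5 mg/mL in NMP:Cremorphol:Tween 80:H₂O (5:5:4.5:85.5). Cardiac-puncture blood under ether at 15–360 min, 3 mice per time point; plasma spun 16,000 g, stored −20°C. Methanol precipitation with [¹³C6]paclitaxel internal standard; LC-MS/MS, BEH C18, water/methanol with 0.1% formic acid gradient. Mean ± SEM.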
# [6] = Solubility in NMP/Cremorphol/Tween80/H2O (5:5:4.5:85.5) formulation; format: physicochemical
# Mus musculus = assay: Time duration at which plasma concentration stays above in vitro EC50 for MRP1 in Balb/c mouse at 10 mg/kg, iv measured up to 360 mins by LC-MS/MS analysis; format: ADME, organism-based; settings: in vivo, 6 h; method in brief: as §2
# Homo sapiens [7] = organism: Homo sapiens; assay: Effect on MRP1 expression in human 2008/MRP1 cells up to 5 uM after 3 days by FITC staining based flow cytometry; format: functional, cell-based
# Homo sapiens [8] = organism: Homo sapiens; assay: Effect on doxorubicin influx in human 2008/P cells at 2 uM incubated up to 60 mins by flow cytometric analysis; format: functional, cell-based
# Homo sapiens [9] = organism: Homo sapiens; assay: Effect on doxorubicin influx in human 2008/MRP1 cells at 2 uM incubated up to 60 mins by flow cytometric analysis; format: functional, cell-based
# [10] = target: T1, Multidrug resistance-associated protein 1; assay: Inhibition of MRP1 in human 2008/MRP1 cells assessed as effect on doxorubicin efflux at 2 uM up to 105 mins by flow cytometric analysis; format: cell-based
# Method in brief: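 Efflux: cells preloaded with 20 µM DOX in supplemented RPMI1640 for 1 h at 37°C, washed, then kept with or without 2 µM modulator. […] Mean ± SEM; paired t test at each time point.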
Cp [5],solubility [6],SMILES,IC50 (L929) [µM],Survival [1] [%],Survival [2] [%],"viability at 120 h, 2 µM [3] [%]",Ratio IC50 (Homo sapiens [4]),selectivity ratio (MRP1),Time (Mus musculus) [min],Activity (Homo sapiens [7]),Activity (Homo sapiens [8]),Activity (Homo sapiens [9]),INH [10]
,,CN(C)C(=O)CCSC(SCCC(=O)O)c1cccc(/C=C/c2ccc3ccc(Cl)cc3n2)c1 (configuration not stated) [MK-571],> 100,,,,,,,,,,
,,Cc1ccc2oc(-c3ccc(OCCCCc4cn(CCOCCOCCOc5ccc(-c6cc(=O)c7cc(F)ccc7o6)cc5)nn4)cc3)cc(=O)c2c1,> 100,34,41,100,99.2,> 461,,,,,
,,O=c1cc(-c2ccc(OCCOCCn3cc(CCCOc4ccc(-c5cc(=O)c6ccc(F)cc6o5)cc4)nn3)cc2)oc2ccccc12,> 100,21,29,91,63.5,,,,,,
Bld,Insoluble,Cc1ccc2oc(-c3ccc(OCCOCCOCCOCCOCCOc4ccc(-c5cc(=O)c6cc(C)ccc6o5)cc4)cc3)cc(=O)c2c1,> 100,,,,,,,,,,
,,Cl.O=c1cc(-c2ccc(OCCCc3cn(CCOCCOc4ccc5c(=O)cc(-c6ccccc6)oc5c4)nn3)cc2)oc2cc(F)ccc12,,,,,,,90,,,,
,,O=c1cc(-c2ccc(OCCCc3cn(CCOCCOc4ccc5c(=O)cc(-c6ccccc6)oc5c4)nn3)cc2)oc2cc(F)ccc12 [listing 1 of 2 here],,,,,40.7,,,inactive,inactive,inactive,
,,Cc1ccc2oc(-c3ccc(OCCOCCOCCn4cc(CCCOc5ccc(-c6cc(=O)c7ccc(F)cc7o6)cc5)nn4)cc3)cc(=O)c2c1,> 100,45,50,95,36.9,> 826,,,,,
,,O=c1cc(-c2ccc(OCCOCCn3cc(CN(CCOc4ccc5c(=O)cc(-c6ccccc6)oc5c4)Cc4ccccc4)nn3)cc2)oc2ccccc12,> 100,26,29,97,38.7,,,,,,
,,Cc1ccc2oc(-c3ccc(OCCCCc4cn(CCOCCOc5ccc6c(=O)cc(-c7ccccc7)oc6c5)nn4)cc3)cc(=O)c2c1,> 100,34,46,93,54.7,,,,,,
,,O=c1cc(-c2ccccc2)oc2cc(OCCOCc3cn(CCOCCOCCOc4ccc(-c5oc6ccccc6c(=O)c5OCc5ccccc5)cc4)nn3)ccc12,> 100,45,48,95,46.7,> 518,,,,,
,,O=c1cc(-c2ccc(OCCOCCn3cc(CCCOc4ccc5c(=O)cc(-c6ccccc6)oc5c4)nn3)cc2)oc2ccccc12,> 100,23,30,92,19.1,> 662,,,,,
,,Cc1ccc2oc(-c3ccc(OCCCCc4cn(CCOCCOCCOc5ccc(-c6cc(=O)c7cc(C)ccc7o6)cc5)nn4)cc3)cc(=O)c2c1,> 50,38,50,100,58.8,> 365,,,,,
,,O=c1cc(-c2ccccc2)oc2cc(OCCN(Cc3ccccc3)Cc3cn(CCOCCOc4ccc(-c5cc(=O)c6cc(F)ccc6o5)cc4)nn3)ccc12,> 100,36,46,87,26.5,> 645,,,,,
,,O=c1cc(-c2ccccc2)oc2cc(OCCCc3cn(CCOCCOc4ccc5c(=O)cc(-c6ccccc6)oc5c4)nn3)ccc12,> 100,45,49,98,4,> 336,,,,,
,,O=c1cc(-c2ccc(OCCOCCOCCn3cc(CN(CCOc4ccc5c(=O)cc(-c6ccccc6)oc5c4)Cc4ccccc4)nn3)cc2)oc2ccccc12,> 100,45,48 to 63,74,31.7,,,,,,
,,O=c1cc(-c2ccc(OCCOCCn3cc(CCCCOc4ccc5c(=O)cc(-c6ccccc6)oc5c4)nn3)cc2)oc2ccccc12,> 100,30,42,95,19.8,> 1150,,,,,
,,O=c1cc(-c2ccccc2)oc2cc(OCCN(Cc3ccccc3)Cc3cn(CCOCCOCCOc4ccc(-c5cc(=O)c6cc(F)ccc6o5)cc4)nn3)ccc12,> 100,44,50,72,16.9,> 641,,,,,
,,O=c1cc(-c2ccccc2)oc2cc(OCCCc3cn(CCOCCOCCOc4ccc(-c5cc(=O)c6cc(F)ccc6o5)cc4)nn3)ccc12,> 100,48,49,88,16,> 1050,,,,,
,,O=c1cc(-c2ccc(OCCOCCn3cc(COCCOc4ccc5c(=O)cc(-c6ccccc6)oc5c4)nn3)cc2)oc2ccccc12,> 50,31,46,97,3.3,> 190,,,,,
,,O=c1cc(-c2ccc(OCCCc3cn(CCOCCOCCOc4ccc(-c5cc(=O)c6cc(F)ccc6o5)cc4)nn3)cc2)oc2cc(F)ccc12,> 100,42,48,95,22.7,> 971,,,,,
,,O=c1cc(-c2ccc(OCCCc3cn(CCOCCOc4ccc5c(=O)cc(-c6ccccc6)oc5c4)nn3)cc2)oc2cc(F)ccc12 [listing 2 of 2 here],> 100,41,49,93,,> 1890,,,,,Active
,,O=c1cc(-c2ccc(OCCOCCn3cc(CN(Cc4ccccc4)Cc4cn(CCOCCOc5ccc(-c6cc(=O)c7ccccc7o6)cc5)nn4)nn3)cc2)oc2ccccc12,,49,79,92,,,,,,,
,,O=c1cc(-c2ccc(OCCOCCOCCn3cc(CCCOc4ccc(-c5cc(=O)c6ccc(F)cc6o5)cc4)nn3)cc2)oc2ccccc12,> 100,44,51,93,4,> 481,,,,,
,,Cc1ccc2oc(-c3ccc(OCCCCc4cn(CCOCCOc5ccc(-c6cc(=O)c7ccccc7o6)cc5)nn4)cc3)cc(=O)c2c1,> 57,20,25,85,69,> 553,,,,,
,,O=c1cc(-c2ccc(OCCCc3cn(CCOCCOc4ccc(-c5cc(=O)c6ccccc6o5)cc4)nn3)cc2)oc2ccccc12,60,29,51,81,31.7,531,,,,,
,,O=c1cc(-c2ccccc2)oc2cc(OCCOCCn3cc(CN(CCOc4ccc5c(=O)cc(-c6ccccc6)oc5c4)Cc4ccccc4)nn3)ccc12,,46,54,80,,,,,,,
,,Cc1ccc2oc(-c3ccc(OCCCCc4cn(CCOCCOc5ccc(-c6cc(=O)c7cc(F)ccc7o6)cc5)nn4)cc3)cc(=O)c2c1,> 100,30,38,99,99.2,> 400,,,,,
